Test results: ChEMBL document CHEMBL1131331, “Structure-activity studies on anticonvulsant sugar sulfamates related to topiramate. Enhanced potency with cyclic sulfate derivatives” (J Med Chem, 1998)

Tests used:
Assay type in all cases: functional
[1] = system: Mus musculus; experiment: Activity against maximal electroshock seizures in mice, 4 hr following oral administration of 75 mg/kg
Procedure, shortened: (§1)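 Mouse maximal electroshock seizure test. An electric shock is applied through corneal electrodes, and block of the hind-limb tonic-extensor seizure is scored. Compounds are given orally, usually to 10 mice per group, and tested 4 h after dosing. The result is reported as percent of dosed animals protected at the stated dose.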

[2] = system: Mus musculus; experiment: Activity against maximal electroshock seizures in mice, 4 hr following oral administration of 300 mg/kg of compound; procedure, shortened: as §1
[3] = system: Mus musculus; experiment: Activity against maximal electroshock seizures in mice, 4 hr following oral administration of 35 mg/kg of compound; procedure, shortened: as §1
[4] = system: Mus musculus; experiment: Inhibition of maximal electroshock seizures in mice, 4 hr following 10 mg/kg p.o. administration.; conditions: route oral; procedure, shortened: as §1
[5] = system: Mus musculus; experiment: Effective dose against maximal electroshock seizures in mice, at 4 hr following oral administration of 10 mg/kg of compound

Row | Structure (SMILES) | Block [1] | other results
1 | CO[C@@H]1[C@H](OC)CO[C@@]2(COS(N)(=O)=O)OC(C)(C)O[C@@H]12 | 0% | 
2 | CC1(C)O[C@H]2[C@@H]3OCCO[C@@H]3CO[C@@]2(COS(N)(=O)=O)O1 | 0% | 
3 | CC1(C)O[C@@H]2[C@@H](CO[C@@]3(CCCOS(N)(=O)=O)OC(C)(C)O[C@@H]23)O1 | 0% | 
4 | CC1(C)O[C@@H]2[C@@H](CO[C@@]3(CCOS(N)(=O)=O)OC(C)(C)O[C@@H]23)O1 | 0% | 
5 | CCO[C@@H]1[C@H](OCC)CO[C@@]2(COS(N)(=O)=O)OC(C)(C)O[C@@H]12 | 0% | Block [2]: 40%
6 | CC1(C)O[C@H]2[C@H]3C(CO[C@@]2(COS(N)(=O)=O)O1)C3(Cl)Cl (stereo partly drawn) | 0% | 
7 | CC1(C)O[C@H]2[C@@H]3OC(C(F)(F)F)(C(F)(F)F)O[C@@H]3CO[C@@]2(COS(N)(=O)=O)O1 | 40% | 
8 | CC1(C)O[C@H]2[C@@H]3O[C@@H]3CO[C@@]2(COS(N)(=O)=O)O1 | 30% | 
9 | CC1(C)O[C@H]2[C@@H]3OS(=O)(=O)O[C@@H]3CO[C@@]2(COC(N)=O)O1 | 0% | 
10 | CC1(C)O[C@H]2CCCO[C@@]2(COS(N)(=O)=O)O1 | 0% | Block [2]: 100%
11 | CC1(C)O[C@H]2[C@@H]3OC(=S)O[C@@H]3CO[C@@]2(COS(N)(=O)=O)O1 | 12.5% | 
12 | CC1(C)O[C@@H]2[C@@H](CO[C@@]3(COS(=O)(=O)NCc4ccccc4)OC(C)(C)O[C@@H]23)O1 | 0% | 
13 | CC[C@H]1O[C@@H]2[C@@H](CO[C@@]3(COS(N)(=O)=O)OC(C)(C)O[C@@H]23)O1 | 90% | Block [3]: 10%
14 | NS(=O)(=O)OC[C@@]12CCCC[C@@H]1CCC2 | 0% | 
15 | CCNS(=O)(=O)OC[C@@]12OC[C@H]3OC(C)(C)O[C@H]3[C@@H]1OC(C)(C)O2 | 90% | Block [3]: 0%
16 | C[C@@H]1O[C@@H]2[C@@H](CO[C@@]3(COS(N)(=O)=O)OC(C)(C)O[C@@H]23)O1 | 100% | Block [4]: 0%
17 | NS(=O)(=O)OC[C@@]12CCC=C[C@@H]1CCC2 | 0% | 
18 | CN(C[C@@]12OC[C@H]3OC(C)(C)O[C@H]3[C@@H]1OC(C)(C)O2)S(N)(=O)=O | 0% | 
19 | CC(OS(N)(=O)=O)[C@@]12OC[C@H]3OC(C)(C)O[C@H]3[C@@H]1OC(C)(C)O2 (stereo partly drawn) | 0% | 
20 | CC[C@@]1(C)O[C@@H]2[C@@H](CO[C@@]3(COS(N)(=O)=O)OC(C)(C)O[C@@H]23)O1 | 90% | 
21 | NS(=O)(=O)OC[C@@]12OC[C@H]3O[C@@H](c4ccccc4)O[C@H]3[C@@H]1O[C@H](c1ccccc1)O2 | 0% | 
22 | CC1(C)O[C@H]2[C@H](Br)[C@@H](Br)CO[C@@]2(COS(N)(=O)=O)O1 | 100% | Block [4]: 0%; ED50 [5]: 21 mg/kg
23 | CC(=O)NS(=O)(=O)OC[C@@]12OC[C@H]3OC(C)(C)O[C@H]3[C@@H]1OC(C)(C)O2 | 30% | 
24 | CC1(C)O[C@H]2[C@@H]3OCO[C@@H]3CO[C@@]2(COS(N)(=O)=O)O1 | 0% | 
25 | NS(=O)(=O)OC[C@@]12OC[C@H]3OS(=O)(=O)O[C@H]3[C@@H]1OC1(CCCCC1)O2 | 0% | Block [2]: 10%
26 | CC1(C)O[C@@H]2[C@@H](CO[C@@]3(COS(C)(=O)=O)OC(C)(C)O[C@@H]23)O1 | 0% | 
27 | CC1(C)C[C@H]2[C@@H]3OC(C)(C)O[C@@H]3CC[C@@]2(COS(N)(=O)=O)C1 | 0% | 

Row | Structure (SMILES) | Block [1] | other results
28 | CC1(C)O[C@H]2[C@@H]3OS(=O)O[C@@H]3CO[C@@]2(COS(N)(=O)=O)O1 (stereo partly drawn) |  | ED50 [5]: 5.7 mg/kg
29 | CCC1(CC)O[C@@H]2[C@@H](CO[C@@]3(COS(N)(=O)=O)OC(CC)(CC)O[C@@H]23)O1 | 0% | Block [2]: 70%
30 | Cc1ccc(S(=O)(=O)N=S2(=O)O[C@@H]3[C@@H](CO[C@@]4(COS(N)(=O)=O)OC(C)(C)O[C@@H]34)O2)cc1 (stereo partly drawn) |  | Block [2]: 80%
31 | CB1O[C@@H]2[C@@H](CO[C@@]3(COS(N)(=O)=O)OC(C)(C)O[C@@H]23)O1 | 0% | Block [2]: 50%
32 | NS(=O)(=O)OC[C@@]12OC[C@H]3OC4(CCCCC4)O[C@H]3[C@@H]1OC1(CCCCC1)O2 | 0% | 
33 | CC1(C)O[C@@H]2[C@@H](CC[C@@]3(COS(N)(=O)=O)CCC[C@@H]23)O1 | 0% | 
34 | CC1(C)O[C@H]2[C@@H]3OS(=O)(=O)O[C@@H]3CO[C@@]2(COS(=O)(=O)N2CCN(Cc3ccccc3)CC2)O1 | 0% | 
35 | CC1(C)O[C@H]2[C@@H]3OC4(CCCC4)O[C@@H]3CO[C@@]2(COS(N)(=O)=O)O1 | 0% | 
36 | CC1(C)O[C@H]2[C@@H]3OC(=O)O[C@@H]3CO[C@@]2(COS(N)(=O)=O)O1 | 0% | Block [2]: 70%
37 | CC1(C)O[C@@H]2[C@@H](CO[C@@]3(CNS(N)(=O)=O)OC(C)(C)O[C@@H]23)O1 | 0% | 
38 | CCCCNS(=O)(=O)OC[C@@]12OC[C@H]3OC(C)(C)O[C@H]3[C@@H]1OC(C)(C)O2 | 80% | Block [4]: 0%
39 | CC1(C)O[C@H]2[C@@H]3OB(c4ccccc4)O[C@@H]3CO[C@@]2(COS(N)(=O)=O)O1 | 0% | 
40 | CC1(C)O[C@H]2C=CCO[C@@]2(COS(N)(=O)=O)O1 |  | Block [2]: 0%
41 | CC1(C)O[C@H]2[C@@H]3OS(=O)(=O)O[C@@H]3CO[C@@]2(COS(=O)(=O)N2CCCCC2)O1 | 0% | 
42 | CC1(C)O[C@@H]2[C@@H](CO[C@@]3(CCS(N)(=O)=O)OC(C)(C)O[C@@H]23)O1 | 0% | 
43 | CCO[C@@H]1O[C@@H]2[C@@H](CO[C@@]3(COS(N)(=O)=O)OC(C)(C)O[C@@H]23)O1 | 0% | 
44 | COc1ccc(NS(=O)(=O)OC[C@@]23OC[C@H]4OS(=O)(=O)O[C@H]4[C@@H]2OC(C)(C)O3)cc1 | 0% | 
45 | NS(=O)(=O)OC[C@]12CCC[C@H]1[C@@H]1OS(=O)(=O)O[C@@H]1CC2 | 0% | 
46 | CC1(C)O[C@H]2[C@@H]3O[C@H](C(C)(C)C)O[C@@H]3CO[C@@]2(COS(N)(=O)=O)O1 | 0% | 
47 | Cc1ccc(S(=O)(=O)/N=S2\O[C@@H]3[C@@H](CO[C@@]4(COS(N)(=O)=O)OC(C)(C)O[C@@H]34)O2)cc1 (stereo partly drawn) | 0% | Block [2]: 75%
48 | NS(=O)(=O)OC[C@]12CCC[C@H]1[C@@H]1C[C@@H]1CC2 | 0% | 
49 | COC1(OC)O[C@@H]2[C@@H](CO[C@@]3(COS(N)(=O)=O)OC(C)(C)O[C@@H]23)O1 | 0% | 
50 | CCC(OS(N)(=O)=O)[C@@]12OC[C@H]3OC(C)(C)O[C@H]3[C@@H]1OC(C)(C)O2 (stereo partly drawn) | 0% | 
51 | CSC(=O)O[C@H]1CO[C@@]2(COS(N)(=O)=O)OC(C)(C)O[C@H]2[C@@H]1I | 90% | Block [4]: 0%; ED50 [5]: 30 mg/kg
52 | C[C@H]1O[C@@H]2[C@@H](CO[C@@]3(COS(N)(=O)=O)OC(C)(C)O[C@@H]23)O1 | 0% | 
53 | CC1(C)O[C@H]2[C@@H]3O[C@](C)(C(C)(C)C)O[C@@H]3CO[C@@]2(COS(N)(=O)=O)O1 | 0% | 
